Where “and” joins values, the source holds several entries; their conditions need not be identical. Identical values can stand only once. Calls of active or inactive are those of the source.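 How the source made its calls: active means compounds specific to the target that block phage lysis by more than 30% when retested across doses; inactive means the rest, not confirmed on retesting.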
Tests used:
[1] = capsule biogenesis inhibitors via T7 lysis, dose response, EV36 K1 hybrid, OD600, round 6 (AID 624055); conditions: E. coli EV36 T7 phage lysis, OD600; at 50 µM (top of the series)
How it was run: (§1)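 Material: Escherichia coli EV36, a K1:K-12 hybrid strain / Amount: overnight bacterial culture diluted 1:100 per well / Timing: 1.5 h compound pre-exposure, 3 h post-infection / Benchmarks: C7 decapsulation treatment as phage lysis control / Buffer or medium: LB growth medium / Detection: OD600 absorbance at phage infection and 3 h later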

[2] = tested on: E. coli EV36 T7 phage lysis, OD600; test: as above
How it was run: as §1

SMILES | IC50 [2] [µM] | phage lysis inhibition [1]
O=C(Nc1cc(-c2ccc(OC(F)(F)F)cc2)sc1C(=O)O)c1cc2ccccc2o1 |  | -11.1% (inactive)
O=C(NCc1ccncc1)c1ccc2ncsc2c1 |  | 128% (inactive)
CC(C)(C)c1ccc(-c2cc(NC(=O)c3ccc(Br)s3)c(C(=O)O)s2)cc1 |  | -10.5% (inactive)
O=C(NCCc1ccncc1)c1ccc2ncsc2c1 |  | 127% (inactive)
O=C(Nc1cc(-c2ccc(OC(F)(F)F)cc2)sc1C(=O)O)c1cccc(F)c1 |  | -12.3% (inactive)
O=C(Nc1cc(-c2ccc(OCCCC(F)(F)F)cc2)sc1C(=O)O)c1cc(Br)c(Br)o1 |  | -18.4% (inactive) and -21% (inactive)
CCOc1ccc(-c2cc(NC(=O)c3c(F)cccc3F)c(C(=O)O)s2)cc1 | < 6.25 | 
O=C(O)c1sc(-c2ccc(OCC(F)(F)F)cc2)cc1NC(=O)c1c(F)cccc1F | < 6.25 | 
O=C(NC1CCNCC1)c1ccc2ncsc2c1 |  | 135% (inactive)
O=C(O)c1sc(-c2ccc(OCCCC(F)(F)F)cc2)cc1NC(=O)c1c(F)cccc1F | < 6.25 | 
CCCc1ccc(-c2cc(NC(=O)c3cc(Br)c(Br)o3)c(C(=O)O)s2)cc1 | < 6.25 | 
CCOc1ccc(-c2cc(NC(=O)c3c(F)cccc3C(F)(F)F)c(C(=O)O)s2)cc1 | < 6.25 | 
COc1cc2sc(NC(=O)c3ccc(Br)s3)nc2cc1F |  | -13% (inactive)
O=C(Nc1cc(-c2ccc(OCCC(F)(F)F)cc2)sc1C(=O)O)c1ccc(Br)o1 | < 6.25 | 
CCCCOc1ccc(-c2cc(NC(=O)c3c(F)cc(F)cc3F)c(C(=O)O)s2)cc1 | < 6.25 | 
O=C(O)c1sc(-c2ccc(OCCC(F)(F)F)cc2)cc1NC(=O)c1c(F)cc(F)cc1F | < 6.25 | 
O=C(Nc1cc(-c2ccc(OC(F)(F)F)cc2)sc1C(=O)O)c1ccc(Br)o1 | < 6.25 | 
O=C(O)c1sc(-c2ccc(OCCCC(F)(F)F)cc2)cc1NC(=O)c1c(F)cc(F)cc1F | < 6.25 | 
CCCCOc1ccc(-c2cc(NC(=O)c3ccc(Br)o3)c(C(=O)O)s2)cc1 | < 6.25 | 
O=C(O)c1sc(-c2ccc(OC(F)(F)F)cc2)cc1NC(=O)c1c(F)cccc1F | < 6.25 | 

Further lines, with some results ahead:

IC50 [2] [µM] | SMILES | phage lysis inhibition [1]
< 6.25 | O=C(Nc1ccncc1)c1ccc2ncsc2c1 | 121% (inactive)
< 6.25 | CCCOc1ccc(-c2cc(NC(=O)c3c(F)cc(F)cc3F)c(C(=O)O)s2)cc1 | 
< 6.25 | O=C(Nc1cc(-c2ccc(OCC(F)(F)F)cc2)sc1C(=O)O)c1ccc(Br)o1 | 
< 6.25 | CCCc1ccc(-c2cc(NC(=O)c3ccc(Br)o3)c(C(=O)O)s2)cc1 | 
< 6.25 | CCCc1ccc(-c2cc(NC(=O)c3c(F)cccc3F)c(C(=O)O)s2)cc1 | 
< 6.25 | CCOc1ccc(-c2cc(NC(=O)c3c(F)cc(F)cc3F)c(C(=O)O)s2)cc1 | 
< 6.25 | O=C(Nc1cc(-c2ccc(OCCCC(F)(F)F)cc2)sc1C(=O)O)c1ccc(Br)o1 | 
< 6.25 | CCCCOc1ccc(-c2cc(NC(=O)c3c(F)cccc3F)c(C(=O)O)s2)cc1 | 
< 6.25 | CCCCOc1ccc(-c2cc(NC(=O)c3cc(Br)c(Br)o3)c(C(=O)O)s2)cc1 | 
< 6.25 | [N-]=[N+]=NCCOc1ccc(-c2cc(NC(=O)c3c(F)cccc3F)c(C(=O)O)s2)cc1 | 
< 6.25 | CCCc1ccc(-c2cc(NC(=O)c3c(F)cc(F)cc3F)c(C(=O)O)s2)cc1 | 
< 6.25 | O=C(O)c1sc(-c2ccc(OCCC(F)(F)F)cc2)cc1NC(=O)c1c(F)cccc1F | 
< 6.25 | O=C(O)c1sc(-c2ccc(OCC(F)(F)F)cc2)cc1NC(=O)c1c(F)cc(F)cc1F | 
< 0.21 | COc1ccc2nc(NC(=O)c3ccc(Br)s3)sc2c1 | 
